Data as given in ChEMBL document CHEMBL1152234, “Synthesis and antitumoral evaluation of indole alkaloid analogues containing an hexahydropyrrolo[1',2',3':1,9a,9]imidazo[1,2-a]indole skeleton” (2008).
Activity calls are given as the source filed them. No cut-off for these calls is given here.

What was measured:
HeLa = experiment: Inhibition of mitosis in human HeLa cells assessed as G2 checkpoint inhibition by ELISA; assay type: functional, cell-based
Outline: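 ELISA immunoassay in HeLa cells. Paclitaxel and vinblastine (each 1 µg/mL) were control inhibitors. Five fixed concentrations were tested (10, 2, 0.4, 0.08, 0.016 µg/mL). Inhibition and survival are given as % of controls.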

[1] = molecular target: Hypoxia-inducible factor 1-alpha (Homo sapiens) (UniProt Q16665); experiment: Inhibition of HIF1alpha expressed in human HeLa cells at 10 ug/mL by HIF1-luciferase reporter gene assay relative to control; assay type: cell-based
Hypoxia-inducible factor 1-alpha (Homo sapiens), sequence (Q16665 whole entry, looked up): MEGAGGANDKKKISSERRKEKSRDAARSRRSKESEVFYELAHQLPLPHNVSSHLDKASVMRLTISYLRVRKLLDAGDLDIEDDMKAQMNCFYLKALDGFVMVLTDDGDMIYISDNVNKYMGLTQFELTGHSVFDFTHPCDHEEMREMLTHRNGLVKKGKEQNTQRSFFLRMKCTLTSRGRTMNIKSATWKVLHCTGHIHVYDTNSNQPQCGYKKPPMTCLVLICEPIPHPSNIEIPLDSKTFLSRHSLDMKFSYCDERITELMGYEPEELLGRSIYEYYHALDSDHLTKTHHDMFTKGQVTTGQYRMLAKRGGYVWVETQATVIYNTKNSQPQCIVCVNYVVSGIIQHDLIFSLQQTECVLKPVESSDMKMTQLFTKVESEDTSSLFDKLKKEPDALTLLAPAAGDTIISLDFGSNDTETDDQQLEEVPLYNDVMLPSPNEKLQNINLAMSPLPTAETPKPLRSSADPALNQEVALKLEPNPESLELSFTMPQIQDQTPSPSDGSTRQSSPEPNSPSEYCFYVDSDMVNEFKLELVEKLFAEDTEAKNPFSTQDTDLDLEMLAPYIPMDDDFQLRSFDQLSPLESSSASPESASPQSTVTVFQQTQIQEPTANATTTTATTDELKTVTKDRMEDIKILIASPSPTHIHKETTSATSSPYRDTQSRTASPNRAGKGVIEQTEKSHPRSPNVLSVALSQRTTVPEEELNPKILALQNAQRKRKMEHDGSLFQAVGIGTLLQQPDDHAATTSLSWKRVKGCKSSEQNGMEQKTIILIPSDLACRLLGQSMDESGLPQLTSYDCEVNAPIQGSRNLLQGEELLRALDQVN
Outline: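 HIF1-luc stably transfected HeLa cells were plated at 20,000 cells/well and set for 24 h. They were pretreated 30 min with 1% DMSO vehicle or compound (10, 2, 0.4, 0.08, 0.016 µg/mL), then given 50 µM deferoxamine as hypoxia mimetic for 24 h. Survival was measured by calcein-AM fluorescence (0.1 µM, 30 min, 37 °C), followed by luciferase luminescence. Reported as % of control.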

MDA-MB-231 [2] = experiment: Inhibition of histone deacetylase expressed in human MDA-MB-231 cells; assay type: cell-based
Outline: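 Cell extracts from MDA-MB-231 breast carcinoma served as enzyme source. Trichostatin A at 250 nM was the reference inhibitor. Test concentrations were 10, 2, 0.4, 0.08 and 0.016 µg/mL. Data are % inhibition relative to controls.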

MDA-MB-231 [3] = experiment: Cytotoxicity against human MDA-MB-231 cells after 48 hrs by sulforhodamine B assay; assay type: functional; settings: MDA-MB-231, 48 h; for CC50: read-out: LC50 (the source's name)
Outline: (§1)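 Cells seeded at 5×10^3 per well in RPMI and allowed to attach for 18 h in drug-free medium. Samples were added in 3:7 DMSO/H2O, with highest concentration 100 µM, and exposed for 48 h. Cells were fixed with cold TCA at 4 °C for 60 min, stained with 0.4% SRB and solubilized in Tris. OD was read at 490 nm. GI50, TGI and LC50 came from automated analysis following the NCI protocol.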

HT-29 = experiment: Cytotoxicity against human HT-29 cells after 48 hrs by sulforhodamine B assay; assay type: functional; settings: HT-29, 48 h; outline: as §1
A549 = experiment: Cytotoxicity against human A549 cells after 48 hrs by sulforhodamine B assay; assay type: functional; settings: A549, 48 h; for CC50: read-out: LC50 (the source's name); outline: as §1
[4] = molecular target: Epidermal growth factor receptor (Homo sapiens) (UniProt P00533); experiment: Inhibition of EGFR expressed in human HeLa cells at 10 ug/mL by AP1-luciferase reporter gene assay relative to control; assay type: cell-based
Epidermal growth factor receptor (Homo sapiens), sequence (P00533 whole entry): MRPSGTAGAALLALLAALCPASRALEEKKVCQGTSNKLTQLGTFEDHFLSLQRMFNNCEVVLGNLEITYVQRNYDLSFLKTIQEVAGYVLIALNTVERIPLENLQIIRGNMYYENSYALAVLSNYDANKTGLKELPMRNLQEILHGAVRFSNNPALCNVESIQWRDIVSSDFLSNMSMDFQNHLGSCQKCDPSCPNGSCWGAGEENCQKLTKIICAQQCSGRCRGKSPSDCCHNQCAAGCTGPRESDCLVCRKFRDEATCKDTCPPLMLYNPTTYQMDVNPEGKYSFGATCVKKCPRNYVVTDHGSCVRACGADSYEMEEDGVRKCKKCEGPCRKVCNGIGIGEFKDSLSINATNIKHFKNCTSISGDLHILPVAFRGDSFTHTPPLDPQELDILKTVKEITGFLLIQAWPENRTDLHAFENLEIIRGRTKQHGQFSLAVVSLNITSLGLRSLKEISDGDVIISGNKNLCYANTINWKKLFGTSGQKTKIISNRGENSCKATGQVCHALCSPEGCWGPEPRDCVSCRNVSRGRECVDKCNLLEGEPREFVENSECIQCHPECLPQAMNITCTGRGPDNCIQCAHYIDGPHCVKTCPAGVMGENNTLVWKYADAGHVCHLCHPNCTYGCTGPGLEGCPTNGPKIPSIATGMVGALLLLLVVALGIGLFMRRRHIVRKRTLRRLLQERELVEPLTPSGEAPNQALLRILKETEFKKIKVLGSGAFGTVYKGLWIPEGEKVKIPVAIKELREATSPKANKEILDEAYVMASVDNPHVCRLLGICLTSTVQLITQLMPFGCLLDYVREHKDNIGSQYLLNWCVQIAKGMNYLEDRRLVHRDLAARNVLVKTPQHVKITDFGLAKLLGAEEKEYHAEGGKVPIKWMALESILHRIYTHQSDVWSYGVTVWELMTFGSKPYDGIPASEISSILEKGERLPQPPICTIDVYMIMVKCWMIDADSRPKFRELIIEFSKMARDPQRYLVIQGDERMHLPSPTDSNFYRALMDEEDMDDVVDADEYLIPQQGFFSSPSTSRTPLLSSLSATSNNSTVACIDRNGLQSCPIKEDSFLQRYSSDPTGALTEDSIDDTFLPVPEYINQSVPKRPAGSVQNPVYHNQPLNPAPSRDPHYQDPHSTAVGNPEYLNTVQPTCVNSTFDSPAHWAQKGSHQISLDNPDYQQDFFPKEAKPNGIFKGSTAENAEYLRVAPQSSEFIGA
Outline: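 AP1-luc stably transfected HeLa cells were grown in DMEM/10% FBS at 20,000 cells/well and set for 24 h. They were treated with 1% DMSO vehicle or compound (10, 2, 0.4, 0.08, 0.016 µg/mL) before stimulation with EGF at 25 ng/mL. Control inhibitor was AG-1478 at 20 µM. Survival was checked by calcein-AM (0.1 µM, 30 min, 37 °C), then luciferase read by luminescence. Values are % of control.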

[5] = molecular target: T1, Catenin beta-1 (Homo sapiens) (UniProt P35222); experiment: Inhibition of beta-catenin expressed in human SW480 cells by luciferase reporter gene assay
T1 sequence (whole entry): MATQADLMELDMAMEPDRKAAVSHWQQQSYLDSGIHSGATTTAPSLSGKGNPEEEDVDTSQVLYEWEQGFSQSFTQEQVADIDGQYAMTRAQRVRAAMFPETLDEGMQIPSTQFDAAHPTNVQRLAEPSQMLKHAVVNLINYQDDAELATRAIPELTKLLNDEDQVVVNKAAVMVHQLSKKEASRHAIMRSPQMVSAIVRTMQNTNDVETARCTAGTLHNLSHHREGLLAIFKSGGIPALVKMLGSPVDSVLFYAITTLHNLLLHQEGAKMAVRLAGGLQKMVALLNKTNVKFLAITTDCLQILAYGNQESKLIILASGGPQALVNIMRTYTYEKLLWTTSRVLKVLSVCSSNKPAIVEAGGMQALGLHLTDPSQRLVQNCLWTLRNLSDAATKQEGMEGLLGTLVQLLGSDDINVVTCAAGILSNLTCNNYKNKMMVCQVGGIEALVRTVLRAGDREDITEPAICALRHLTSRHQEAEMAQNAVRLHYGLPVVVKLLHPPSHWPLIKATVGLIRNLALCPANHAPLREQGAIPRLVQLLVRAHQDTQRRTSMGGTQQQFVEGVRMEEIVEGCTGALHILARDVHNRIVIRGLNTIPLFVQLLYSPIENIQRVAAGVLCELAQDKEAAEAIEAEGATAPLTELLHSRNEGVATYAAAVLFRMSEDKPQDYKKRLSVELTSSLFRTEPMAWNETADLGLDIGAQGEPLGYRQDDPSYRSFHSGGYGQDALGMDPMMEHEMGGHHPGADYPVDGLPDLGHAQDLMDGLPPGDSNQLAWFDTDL

Compound	Activity (HeLa)	inhibition [1]	Activity (MDA-MB-231 [2])	GI50 (MDA-MB-231 [3])	TGI (MDA-MB-231 [3])	CC50 (MDA-MB-231 [3])	GI50 (HT-29)	LC50 (concentration killing 50% of cells) (HT-29)	TGI (HT-29)	GI50 (A549)	TGI (A549)	CC50 (A549)	inhibition [4]	Activity [5]
COC(=O)[C@@H]1C[C@@]2(CC=C(C)C)c3ccccc3N3C(=N)C(C)(C)N1[C@H]32	inactive	73%	inactive	11 µM	28.3 µM	28.3 µM	4.24 µM	28.3 µM	28.3 µM	5.66 µM	28.3 µM	28.3 µM	0%	inactive
COC(=O)[C@@H]1C[C@@]2(Br)c3cc(Br)ccc3N3C(=N)C4(CCCCC4)N1[C@H]32	inactive		inactive	6.21 µM	8.49 µM	> 100 µM	7.45 µM	14.1 µM	9.31 µM	7.24 µM	10.8 µM	16.1 µM	83%	inactive
COC(=O)[C@@H]1C[C@@]2(Br)c3ccccc3N3C(=N)[C@H](C(C)(C)C)N1[C@H]32	inactive	70%	inactive	17.6 µM	25.5 µM	25.5 µM	> 100 µM	> 100 µM	> 100 µM	> 100 µM	> 100 µM	> 100 µM	0%	inactive
COC(=O)[C@@H]1C[C@@]2(Br)c3cc(Br)ccc3N3C(=N)C(C)(C)N1[C@H]32	inactive	55%	inactive	> 100 µM	> 100 µM	> 100 µM	> 100 µM	> 100 µM	> 100 µM	> 100 µM	> 100 µM	> 100 µM	45%	inactive
COC(=O)[C@@H]1C[C@@]2(CC=C(C)C)c3ccccc3N3C(=N)[C@H](c4ccccc4)N1[C@H]32	inactive	78%	inactive	> 100 µM	> 100 µM	> 100 µM	> 100 µM	> 100 µM	> 100 µM	> 100 µM	> 100 µM	> 100 µM	13%	inactive
COC(=O)[C@@H]1C[C@@]2(CC=C(C)C)c3ccccc3N3C(=N)[C@H](C(C)(C)C)N1[C@H]32	inactive	83%	inactive	15.2 µM	26.2 µM	26.2 µM	> 100 µM	> 100 µM	> 100 µM	> 100 µM	> 100 µM	> 100 µM	0%	inactive
